The species entered for data set [1] is Mus musculus. The data set can be described thus: Inhibition of hedgehog signaling pathway in mouse Light2 cells at 100 nM after 48 hrs by Gli-luciferase reporter gene assay relative to control. The class given is cell-based. Summed up: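 Single-concentration screen at 100 nM in Light II cells (NIH-3T3 with stable Gli-firefly luciferase reporter and Renilla luciferase vector), kept in DMEM/10% FBS with zeocin and G418 at 37°C, 5% CO₂. Cells treated 48 h; percent inhibition of Gli reporter from dual luciferase assay.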

Data set [2] can be described thus: Inhibition of hedgehog signaling pathway in mouse Light2 cells after 48 hrs by Gli-luciferase reporter gene assay. In kind it is cell-based.
Data set [3] relates to Medulloblastoma cell. The data set can be described thus: Anti-tumor activity against mouse Ptch+/- p53-/- medulloblastoma cells implanted in athymic nude mouse assessed as tumor growth inhibition at 10 to 20 mg/kg, po administered twice daily via gavage measured every other day during compound dosing. The class given is functional, organism-based. The method, boiled down:
(§1)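 Allograft from spontaneous intracranial medulloblastomas of Ptch+/-p53-/- mice, first passaged subcutaneously in athymic nude mice; 1 mm³ fragments implanted by trocar into the right flank. Oral gavage twice a day started at 150–200 mm³, in 0.5% NaCMC suspension. Caliper length and width taken every other day, V = L×W²/2. Five mice per group, means ± SEM.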

Data set [4] relates to Mus musculus. Description: Toxicity in athymic nude mouse implanted with mouse Ptch+/- p53-/- medulloblastoma cells assessed as body weight loss at 10 to 20 mg/kg, po administered twice daily via gavage measured every other day during compound dosing. The class given is organism-based. Particulars: in vivo. The method, boiled down:
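Nude mice bearing subcutaneous right-flank Ptch+/-p53-/- medulloblastoma fragment allografts, dosed by oral gavage twice daily (vehicle 0.5% NaCMC suspension) once tumors reached 150–200 mm³. Body weights recorded alongside caliper tumor measurements taken every other day; five animals per group.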

The test system of data set [5] is Medulloblastoma cell. Description: Anti-tumor activity against mouse Ptch+/- p53-/- medulloblastoma cells implanted in athymic nude mouse assessed as tumor growth inhibition at 20 mg/kg, po administered twice daily via gavage measured every other day during compound dosing. In kind it is functional, organism-based. The method, boiled down: as §1

pIC50: −log10 of the molar value. Activity calls are given as the source filed them. No cut-off for these calls is given here. A value given as a limit tells only on which side of the number the result lay.

Broadly, the inhibition is the relative decrease from the control value, in per cent. Broadly, the pIC50 is the negative decadic logarithm of the IC50, by convention in mol/L. Read a high pIC50 as a small IC50. Regarding `Cc1c(-c2ccnn2C)nnc(N2CCC(Nc3cnc(C(C)(C)O)cn3)CC2)c1C`, the inhibition in the data set listed under Mus musculus [1] is 10.8%. Further, the pIC50 in data set [2] is below 7.00.

On to `Cc1c(-c2ccnn2C)nnc(N2CCC(NC(=O)c3ccc(Cl)cc3C(F)(F)F)CC2)c1C`, for which, in data set [2], the pIC50 is 7.60.

For `Cc1c(-c2ccnn2C)nnc(N2CCC(NC(=O)c3ccc(Sc4ccccc4)cc3C(F)(F)F)CC2)c1C`, in the data set listed under Mus musculus [1], the inhibition stood at 82.8%. In data set [2], this compound gave a pIC50 of 7.49.

As to `Cc1c(-c2ccnn2C)nnc(N2CCC(NC(=O)OC3CCCCC3)CC2)c1C`, the inhibition in the data set filed under Mus musculus [1] was found to be 26.6%. Moreover, the pIC50 in data set [2] is below 7.00.

`CN(C(=O)c1ccc(F)cc1C(F)(F)F)C1CCN(c2nnc(-c3ccnn3C)c3ccccc23)CC1` [TALADEGIB]: the inhibition in the data set filed under Mus musculus [1] worked out at 95%. In data set [2], this compound showed a pIC50 of 8.65.

With `Cc1c(-c2ccnn2C)nnc(N2CCC(NC(=O)c3cc(F)ccc3C(F)(F)F)CC2)c1C`, the inhibition in the data set filed under Mus musculus [1] was found to be 82%. Moreover, the pIC50 in data set [2] was 7.21.

On to `Cc1c(-c2ccnn2C)nnc(N2CCN(C(=O)c3ccc(F)cc3C(F)(F)F)CC2)c1C`, for which, in the data set filed under Mus musculus [1], the inhibition is -6.57%. In data set [2], this compound showed a pIC50 below 7.00.

With `Cc1c(-c2ccnn2C)nnc(N2CCC(N(C)C(=O)c3ccc(F)cc3C(F)(F)F)CC2)c1C`, in the data set filed under Mus musculus [1], the inhibition stood at 60.9%. This compound had a pIC50 in data set [2] of 7.52.

Turning to `Cc1c(-c2ccnn2C)nnc(N2CCC(NC(=O)c3ccccc3C(F)(F)F)CC2)c1C`, in the data set filed under Mus musculus [1], the inhibition stood at 79.7%. The compound also gave a pIC50 in data set [2] of 7.48.

For `Cc1c(-c2ccc(Cl)cc2)nnc(N2CCC(NC(=O)c3ccc(F)cc3C(F)(F)F)CC2)c1C`, the inhibition in the data set filed under Mus musculus [1] was 85%. The same compound gave a pIC50 in data set [2] of 7.36.

Regarding `Cc1c(-c2ccnn2C)nnc(N2CCC(Nc3cnc(S(C)(=O)=O)cn3)CC2)c1C`, the inhibition in the data set filed under Mus musculus [1] came out at 23.8%. In data set [2], this compound had a pIC50 below 7.00.

Turning to `Cc1ccc(-c2nnc(N3CCC(NC(=O)c4ccc(F)cc4C(F)(F)F)CC3)c(C)c2C)cc1`, in the data set listed under Mus musculus [1], the inhibition is 101%. Further, the pIC50 in data set [2] is 7.92.

As for `Cc1c(-c2ccnn2C)nnc(N2CCC(NC(=O)c3ccc(Oc4ccccc4F)cc3C(F)(F)F)CC2)c1C`, the inhibition in the data set listed under Mus musculus [1] was 91.5%. In data set [2], this compound had a pIC50 of 7.78.

Take `Cc1c(-c2ccnn2C)nnc(N2CCC(NC(=O)Nc3cccnc3)CC2)c1C`: in the data set filed under Mus musculus [1], the inhibition turned out to be 3.47%. This compound also showed a pIC50 in data set [2] below 7.00.

As to `Cc1c(-c2ccnn2C)nnc(N2CCC(NC(=O)NC3CCCCCC3)CC2)c1C`, the inhibition in the data set filed under Mus musculus [1] amounted to 45.7%. Besides, the pIC50 in data set [2] was below 7.00.

For `Cc1c(-c2ccnn2C)nnc(N2CCC(NC(=O)c3ccc(F)cc3C(F)(F)F)CC2)c1C`, the inhibition in the data set listed under Mus musculus [1] stood at 89.5%. In addition, the pIC50 in data set [2] is 8.63. Moreover, the TGI result in the data set on Medulloblastoma cell [3] was “Active”. In addition, the Activity entry in the data set on Mus musculus [4] was “Non-Toxic”.

As for `Cc1c(-c2ccnn2C)nnc(N2CCC(Nc3ccc(C(C)(C)O)nn3)CC2)c1C`, in the data set listed under Mus musculus [1], the inhibition was determined as 20.6%. In data set [2], the pIC50 is below 7.00.

For `Cc1c(-c2ccc(C#N)cc2)nnc(N2CCC(NC(=O)c3ccc(F)cc3C(F)(F)F)CC2)c1C`, the inhibition in the data set filed under Mus musculus [1] was found to be 111%. For the same compound, the pIC50 in data set [2] is 8.07.

For `Cc1c(-c2ccnn2C)nnc(N2CC[C@@H](NC(=O)c3ccc(F)cc3C(F)(F)F)C2)c1C`, the inhibition in the data set filed under Mus musculus [1] came to 54.1%. The compound further gave a pIC50 in data set [2] of 7.44.

Consider `CS(=O)(=O)c1ccc(C(=O)Nc2ccc(Cl)c(-c3ccccn3)c2)c(Cl)c1` [VISMODEGIB], for which, in the data set filed under Mus musculus [1], the inhibition is 108%. Moreover, the pIC50 in data set [2] was 8.61. Further, in the data set on Medulloblastoma cell [5], the TGI entry is “Active”.

With `Cc1c(-c2ccnn2C)nnc(N2CCC(NC(=O)Oc3ccccc3)CC2)c1C`, the inhibition in the data set filed under Mus musculus [1] worked out at 41.2%. The same compound showed a pIC50 in data set [2] below 7.00.

As for `Cc1c(-c2ccnn2C)nnc(N2CCC(Nc3ccc(C(C)(C)O)cn3)CC2)c1C`, in the data set listed under Mus musculus [1], the inhibition is 31.8%. This compound had a pIC50 in data set [2] below 7.00.

For the compound `Cc1c(-c2ccnn2C)nnc(N2CCC(NC(=O)c3cccc(F)c3)CC2)c1C`, the inhibition in the data set listed under Mus musculus [1] is 82.1%. The pIC50 in data set [2] was below 7.00.

As to `Cc1c(-c2ccccc2Cl)nnc(N2CCC(NC(=O)c3ccc(F)cc3C(F)(F)F)CC2)c1C`, the inhibition in the data set filed under Mus musculus [1] is 106%. The compound also showed a pIC50 in data set [2] of 8.15.

`COc1ccc(-c2nnc(N3CCC(NC(=O)c4ccc(F)cc4C(F)(F)F)CC3)c(C)c2C)cc1`: the inhibition in the data set listed under Mus musculus [1] was found to be 74.5%. The compound also gave a pIC50 in data set [2] of 7.66.

As to `Cc1c(-c2ccnn2C)nnc(N2CCC(NC(=O)c3ccc(Oc4ccccc4)cc3C(F)(F)F)CC2)c1C`, the inhibition in the data set filed under Mus musculus [1] is 78.9%. The pIC50 in data set [2] was 7.44.

`Cc1c(-c2ccncc2)nnc(N2CCC(NC(=O)c3ccc(F)cc3C(F)(F)F)CC2)c1C`: the inhibition in the data set filed under Mus musculus [1] stood at 76%. The compound further showed a pIC50 in data set [2] of 7.36.

Regarding `Cc1c(-c2ccccc2)nnc(N2CCC(NC(=O)c3ccc(F)cc3C(F)(F)F)CC2)c1C`, in the data set listed under Mus musculus [1], the inhibition is 90.2%. For the same compound, the pIC50 in data set [2] is 7.59.

In the case of `Cc1c(-c2ccnn2C)nnc(N2CCC(NC(=O)NC3CCCC3)CC2)c1C`, the inhibition in the data set filed under Mus musculus [1] worked out at 24.4%. Also, the pIC50 in data set [2] was below 7.00.

On to `Cc1c(-c2ccnn2C)nnc(N2CCC(NC(=O)Nc3ccccc3)CC2)c1C`, for which the inhibition in the data set listed under Mus musculus [1] was determined as 26.2%. For the same compound, in data set [2], the pIC50 was below 7.00.

As to `Cc1c(-c2ccnn2C)nnc(N2CCC(NC(=O)c3c(F)cccc3C(F)(F)F)CC2)c1C`, the inhibition in the data set filed under Mus musculus [1] was 79.8%. The compound also had a pIC50 in data set [2] of 7.37.
